What is called pIC50 is the negative decadic logarithm of the IC50, by convention in mol/L.

Each structure is given as a SMILES string. pIC50: −log10 of the molar value.

Sequence of Urease (P07374 whole entry): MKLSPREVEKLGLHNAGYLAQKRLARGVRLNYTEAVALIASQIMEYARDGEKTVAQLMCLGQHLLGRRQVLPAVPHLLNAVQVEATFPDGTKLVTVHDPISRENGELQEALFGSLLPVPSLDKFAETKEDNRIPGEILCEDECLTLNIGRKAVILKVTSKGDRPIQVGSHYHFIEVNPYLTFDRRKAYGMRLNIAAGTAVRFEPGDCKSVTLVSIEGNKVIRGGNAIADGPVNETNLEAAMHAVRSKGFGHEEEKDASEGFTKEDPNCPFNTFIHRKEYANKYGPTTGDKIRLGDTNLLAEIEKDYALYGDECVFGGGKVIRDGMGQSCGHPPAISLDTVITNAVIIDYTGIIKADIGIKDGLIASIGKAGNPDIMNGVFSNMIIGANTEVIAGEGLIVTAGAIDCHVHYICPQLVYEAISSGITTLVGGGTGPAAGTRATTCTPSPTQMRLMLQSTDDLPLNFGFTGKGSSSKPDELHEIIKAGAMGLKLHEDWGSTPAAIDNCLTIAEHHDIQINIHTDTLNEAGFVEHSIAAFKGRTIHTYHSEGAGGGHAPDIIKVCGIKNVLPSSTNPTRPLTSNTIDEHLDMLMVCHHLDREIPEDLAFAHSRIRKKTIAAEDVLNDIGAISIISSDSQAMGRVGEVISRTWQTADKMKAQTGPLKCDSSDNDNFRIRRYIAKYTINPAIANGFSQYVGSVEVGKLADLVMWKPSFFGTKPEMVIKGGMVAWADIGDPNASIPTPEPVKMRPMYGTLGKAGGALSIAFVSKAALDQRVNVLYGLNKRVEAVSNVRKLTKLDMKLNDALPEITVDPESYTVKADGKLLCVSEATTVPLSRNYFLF

The test deals with Urease (Canavalia ensiformis, UniProt P07374). In words: Inhibition of jack bean Urease assessed as ammonia production after 15 mins by indophenol method. Put shortly:
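Jack bean urease preincubated with test compound (0.5 mM, concentration as printed) in buffer containing 100 mM urea at 30 °C for 15 min, pH 6.8. Ammonia quantified by indophenol method (phenol/nitroprusside plus alkaline hypochlorite). Absorbance read at 630 nm after 50 min.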
As for `O=C1NC(=O)C(=CNc2ccc(C(=O)O)c(O)c2)C(=O)N1`, the pIC50 was 4.05. `O=C1NC(=O)C(=CNc2ccc([N+](=O)[O-])c(C(=O)O)c2)C(=O)N1`: the pIC50 is 4.59.

Consider `O=C1NC(=S)NC(=O)C1=CNc1ccccc1C(=O)O`, for which the pIC50 is 4.89. On to `O=C1NC(=S)NC(=O)C1=CNc1cccc(C(=O)O)c1`, for which the pIC50 is 4.66. In the case of `O=C1NC(=S)NC(=O)C1=CNc1ccc(C(=O)O)cc1` it was 5.05.

Consider `O=C1NC(=S)NC(=O)C1=CNc1ccc(C(=O)O)c(O)c1`, for which the pIC50 is 4.49.

On to `O=C1NC(=S)NC(=O)C1=CNc1cc([N+](=O)[O-])ccc1C(=O)O`, for which the negative-log IC50 (pIC50) is 5.07. Turning to `O=C1NC(=S)NC(=O)C1=CNc1cc(C(=O)O)ccc1O`, the pIC50 is 4.72. For `O=C1NC(=S)NC(=O)C1=CNc1ccc([N+](=O)[O-])c(C(=O)O)c1`, the pIC50 was 4.40. Consider `O=C1NC(=S)NC(=O)C1=CNc1cc(C(=O)O)ccc1Cl`, for which the pIC50 is 4.57. In the case of `O=C1NC(=O)C(=CNc2ccccc2S)C(=O)N1` it was 4.28; in that of `O=C1NC(=S)NC(=O)C1=CNc1ccccc1C(F)(F)F`, 4.19; in that of `O=C1NC(=S)NC(=O)C1=CNc1cccc(C(F)(F)F)c1`, 4.61. With `O=C1NC(=S)NC(=O)C1=CNc1ccc(C(F)(F)F)cc1`, the pIC50 was 3.87. On to `O=C1NC(=S)NC(=O)C1=CNc1cc([N+](=O)[O-])ccc1C(F)(F)F`, for which the pIC50 is 4.54. In the case of `O=C1NC(=S)NC(=O)C1=CNc1cc(Cl)cc(Cl)c1`, the pIC50 was 4.05. On to `O=C1NC(=S)NC(=O)C1=CNc1ccc(I)cc1`, for which the pIC50 was 4.38. For the compound `O=C1NC(=S)NC(=O)C1=CNc1ccccc1O`, the pIC50 is 4.71. As for `O=C1NC(=S)NC(=O)C1=CNc1ccccc1S`, the figure is 4.82.

The values above are taken from ChEMBL document CHEMBL3600340, “Design and synthesis of new barbituric- and thiobarbituric acid derivatives as potent urease inhibitors: Structure activity relationship and molecular modeling studies” (Bioorg Med Chem, 2015).
